Experiments:
A-431 [1] = assay: Antitumor activity against human A431 cells xenografted in nude CD1 mouse assessed as tumor volume inhibition at 37 mg/kg, po administered qd 3 times per week for 2 weeks relative to control; assay type: functional; settings: A-431, 336 h, read-out: TGI
How it was run: (§1)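 A431 epidermoid carcinoma cells (5 × 10⁶) from in vitro culture were injected s.c. into the right flank of CD1 nude mice on day 0, with 8 mice per group. Dosing began on day 3, at tumors of about 50 mm³, on a qdx3/wx2w schedule. Vehicle was 10% DMSO, 9% HPBCD and 14.4% PEG1000 in water. Tumor diameters were measured twice weekly by caliper, and TVI% was taken versus the vehicle group (Mann–Whitney).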

[2] = Chemical stability in aqueous buffer containing 5% DMSO and 5% tween 80 at pH 1.2 assessed as compound recovery in anoxic conditions after 3 hrs by UPLC analysis; assay type: physicochemical; settings: read-out: Stability
How it was run: (§2)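 Stability at 37 °C in aqueous buffer with 5% DMSO and 5% Tween 80 at pH 1.2, 6.8 or 7.4; percent recovery by HPLC/UPLC on BEH C18 column, water+0.1% TFA/acetonitrile gradient from 40% to 95% acetonitrile over 8 min, room temperature.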

A-431 [3] = assay: Antitumor activity against human A431 cells xenografted in nude CD1 mouse assessed as tumor volume inhibition at 37 mg/kg, ip administered qd 3 times per week for 2 weeks relative to control; assay type: functional; settings: A-431, ip, 336 h, route intraperitoneal, read-out: TGI; how it was run: as §1
NCI-H460 [4] = assay: Antiproliferative activity against human NCI-H460 cells incubated for 24 hrs drug exposure measured after 48 hrs of recovery by sulforhodamine B assay; assay type: functional, cell-based
Mus musculus [5] = assay: Toxicity in nude CD1 mouse xenografted with human A431 cells assessed as body weight loss at 37 mg/kg, ip administered qd 3 times per week for 2 weeks; assay type: organism-based, A-431; set-up: dose 37 mg/kg, route intraperitoneal; settings: in vivo, 336 h
How it was run: (§3)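 CD1 nude mice bore s.c. A431 xenografts (5 × 10⁶ cells, right flank, 8 mice per group). Dosing started on day 3 on a qdx3/wx2w schedule, in vehicle of 10% DMSO, 9% HPBCD and 14.4% PEG1000 in water. Mice were weighed daily, and BWL% = 100 − (mean body weight day x / mean body weight day 1 × 100), with day 1 the first treatment day. The maximum BWL is reported.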

Mus musculus [6] = assay: Toxicity in nude CD1 mouse xenografted with human A431 cells assessed as body weight loss at 37 mg/kg, po administered qd 3 times per week for 2 weeks; assay type: organism-based, A-431; set-up: dose 37 mg/kg, route oral; settings: in vivo, 336 h; how it was run: as §3
[7] = Chemical stability in aqueous buffer containing 5% DMSO and 5% tween 80 at pH 7.4 assessed as compound recovery in anoxic conditions after 6 hrs by UPLC analysis; assay type: physicochemical; settings: read-out: Stability; how it was run: as §2
[8] = Solubility in water; assay type: physicochemical; settings: buffer
[9] = Chemical stability in aqueous buffer containing 5% DMSO and 5% tween 80 at pH 7.4 assessed as compound recovery in anoxic conditions after 24 hrs by UPLC analysis; assay type: physicochemical; settings: read-out: Stability; how it was run: as §2
[10] = Chemical stability in aqueous buffer containing 5% DMSO and 5% tween 80 at pH 1.2 assessed as compound recovery in anoxic conditions after 12 hrs by UPLC analysis; assay type: physicochemical; settings: pH 1.2, 12 h; how it was run: as §2
A-431 [11] = assay: Antiproliferative activity against human A431 cells incubated for 24 hrs drug exposure measured after 48 hrs of recovery by sulforhodamine B assay; assay type: functional, cell-based
[12] = Chemical stability in aqueous buffer containing 5% DMSO and 5% tween 80 at pH 6.8 assessed as compound recovery in anoxic conditions after 24 hrs by UPLC analysis; assay type: physicochemical; settings: read-out: Stability; how it was run: as §2
Mus musculus [13] = assay: Toxicity in nude CD1 mouse xenografted with human A431 cells assessed as body weight loss at 25 mg/kg, po administered qd 3 times per week for 2 weeks; assay type: organism-based, A-431; set-up: dose 25 mg/kg, route oral; settings: in vivo, 336 h
How it was run: (§4)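 CD1 nude mice given s.c. right-flank NCI-H460 (3 × 10⁶) or A431 (5 × 10⁶) cells from culture on day 0; eight mice per group. Dosing began day 3 at ~50 mm³ tumors; vehicle 10% DMSO, 9% HPBCD, 14.4% PEG1000 in water. Diameters taken biweekly by caliper; mice weighed daily, maximum BWL% reported; Mann–Whitney versus vehicle.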

A-431 [14] = assay: Antitumor activity against human A431 cells xenografted in nude CD1 mouse assessed as tumor volume inhibition at 25 mg/kg, po administered qd 3 times per week for 2 weeks relative to control; assay type: functional; settings: A-431, 336 h, read-out: TGI; how it was run: as §4
Mus musculus [15] = assay: Toxicity in nude CD1 mouse xenografted with human NCI-H460 NSCLC cells assessed as body weight loss at 25 mg/kg, po administered qd 3 times per week for 2 weeks; assay type: organism-based; set-up: dose 25 mg/kg, route oral; settings: in vivo, 336 h; how it was run: as §4
Mus musculus [16] = assay: Toxicity in nude CD1 mouse xenografted with human NCI-H460 NSCLC cells assessed as body weight loss at 13 mg/kg, iv administered qd 3 times per week for 2 weeks; assay type: organism-based; set-up: dose 13 mg/kg, route intravenous; settings: in vivo, 336 h; how it was run: as §4
[17] = Toxicity in po dosed nude CD1 mouse xenografted with human A431 cells assessed as mortality administered qd 3 times per week for 2 weeks; assay type: organism-based, A-431; settings: in vivo
[18] = Toxicity in iv dosed nude CD1 mouse xenografted with human A431 cells assessed as mortality administered qd 3 times per week for 2 weeks; assay type: organism-based, A-431; settings: in vivo
NCI-H460 [19] = assay: Antitumor activity against human NCI-H460 cells xenografted in nude CD1 mouse assessed as tumor volume inhibition at 13 mg/kg, iv administered qd 3 times per week for 2 weeks relative to control; assay type: functional; settings: NCI-H460, 336 h, read-out: TGI; how it was run: as §4
NCI-H460 [20] = assay: Antitumor activity against human NCI-H460 cells xenografted in nude CD1 mouse assessed as tumor volume inhibition at 25 mg/kg, po administered qd 3 times per week for 2 weeks relative to control; assay type: functional; settings: NCI-H460, 336 h, read-out: TGI; how it was run: as §4

Compound	inhibition in vivo at 37 mg/kg (A-431 [1]) [%]	remaining at 3 h [2] [%]	inhibition in vivo at 37 mg/kg (A-431 [3]) [%]	IC50 (NCI-H460 [4]) [nM]	Activity (Mus musculus [5]) [%]	Activity (Mus musculus [6]) [%]	remaining at 6 h [7] [%]	solubility [8]	remaining at 24 h [9] [%]	Stability [10]	IC50 (A-431 [11]) [nM]	remaining at 24 h [12] [%]	Activity (Mus musculus [13]) [%]	inhibition in vivo at 25 mg/kg (A-431 [14]) [%]	Activity (Mus musculus [15]) [%]	Activity (Mus musculus [16]) [%]	MTD at 336 h [17] [mg/kg]	MTD at 336 h [18] [mg/kg]	inhibition in vivo at 13 mg/kg (NCI-H460 [19]) [%]	inhibition in vivo at 25 mg/kg (NCI-H460 [20]) [%]
Cl.O=C(O)/C=C/c1ccc(-c2ccc(OC(=O)NCCN3CCOCC3)c(C34CC5CC(CC(C5)C3)C4)c2)cc1	0	> 99	21	920	0	0	> 99	Insoluble	85	Stable	1400	> 99								
O=C(O)/C=C/c1ccc(-c2ccc(O)c(C34CC5CC(CC(C5)C3)C4)c2)cc1 [ADAROTENE]		> 99		200				Insoluble	> 99	Stable	120	> 99	12	36	9	8	25	13	37	34

Source: ChEMBL document CHEMBL1955854, “New retinoid derivatives as back-ups of Adarotene” (Bioorg Med Chem, 2012)
